From PubChem BioAssay
TRPC4 potent – positive allosteric modulators of TRPC4, primary screen, cell-based, mouse TRPC4beta, HEK293 mu-opioid, Fluo-4 calcium; Short transient receptor potential channel 4 (Mus musculus), Q9QUQ5; DAMGO EC20, Fluo-4 Ca2+ flux; hits give high values; B-score at 10 µM; 310,000 compounds, 0.42% hits; AID 2227, 2009;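 active = B-score of calcium response area above 5 SD of library B-scores, with initial fluorescence ratio within 5 SD of library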;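 also: B-score of integrated fluorescence ratio over time as area under calcium response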
TRPC6 activator – mouse TRPC6 channel activators, primary screen, cell-based, HEK293, membrane potential dye; B-score at 10 µM; 310,000 compounds, 0.13% hits; HEK293-TRPC6 membrane potential dye fluorescence; hits give high values;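 active = B-score of the integrated fluorescence ratio above library mean plus 3 SD, and starting fluorescence ratio within library mean plus 5 SD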;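 also: higher score means more depolarization so channel activation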
Target sequence (Q61143 whole entry, looked up): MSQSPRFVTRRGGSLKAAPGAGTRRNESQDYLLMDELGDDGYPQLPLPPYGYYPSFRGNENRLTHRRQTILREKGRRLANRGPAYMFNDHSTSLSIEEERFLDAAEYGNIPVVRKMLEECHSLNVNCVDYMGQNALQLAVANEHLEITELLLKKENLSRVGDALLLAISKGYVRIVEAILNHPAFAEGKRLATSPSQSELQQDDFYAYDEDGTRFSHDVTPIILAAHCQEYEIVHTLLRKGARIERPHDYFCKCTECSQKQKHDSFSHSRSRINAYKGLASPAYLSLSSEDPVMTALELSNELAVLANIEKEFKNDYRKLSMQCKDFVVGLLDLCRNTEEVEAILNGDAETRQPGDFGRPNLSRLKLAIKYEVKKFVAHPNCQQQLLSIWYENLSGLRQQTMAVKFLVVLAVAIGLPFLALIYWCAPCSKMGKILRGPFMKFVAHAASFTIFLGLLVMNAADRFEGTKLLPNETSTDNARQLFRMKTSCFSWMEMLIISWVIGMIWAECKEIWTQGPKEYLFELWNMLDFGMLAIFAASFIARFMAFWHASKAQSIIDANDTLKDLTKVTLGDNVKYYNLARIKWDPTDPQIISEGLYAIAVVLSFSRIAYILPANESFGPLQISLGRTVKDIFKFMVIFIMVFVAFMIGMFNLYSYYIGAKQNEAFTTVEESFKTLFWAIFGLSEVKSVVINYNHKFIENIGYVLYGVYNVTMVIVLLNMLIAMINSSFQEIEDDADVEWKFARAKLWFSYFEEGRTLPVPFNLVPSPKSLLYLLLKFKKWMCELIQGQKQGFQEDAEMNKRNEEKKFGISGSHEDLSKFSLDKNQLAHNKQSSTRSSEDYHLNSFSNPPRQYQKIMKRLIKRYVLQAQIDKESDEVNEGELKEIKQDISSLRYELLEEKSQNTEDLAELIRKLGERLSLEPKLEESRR
FID counter – compounds displacing fluorescent DNA intercalator, primary screen, artefact control for HCV NS3 helicase inhibitor project, biochemical, FID fluorescence; 290,000 compounds, 0.17% hits; inhibition, % at 7.9 µM; DNA fluorescent intercalator displacement; in the data active = inhibition above about 37%;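 also: 0% = vehicle and 100% = reference compound; higher means more ethidium bromide displaced from hairpin DNA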
TRPC4 act – activators of mouse TRPC4 channel, primary screen, Fluo4 calcium, HEK293 TRPC4beta/mu-opioid cells; Short transient receptor potential channel 4 (Mus musculus), Q9QUQ5; Fluo4 calcium fluorescence; hits give high values; B-score at 10 µM; 310,000 compounds, 0.49% hits; AID 2237, 2010;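 active = B-score above 5 SD of library B-scores, and initial fluorescence ratio not above library mean plus 5 SD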;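 also: positive B-score marks a calcium rise read as TRPC4 activation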
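Technique: kinetic Fluo4 calcium fluorescence; Test system: TRPC4beta and mu-opioid receptor HEK293 stable cells; Measure: B-scored integrated calcium fluorescence ratio; Benchmarks: low control buffer alone, high control maximal DAMGO; Schedule: 45 min room-temperature Fluo4 loading, 110 s read.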
TRPC4 inh – inhibitors of mouse TRPC4 channel, primary screen, Fluo4 calcium, HEK293 TRPC4beta/mu-opioid cells. Short transient receptor potential channel 4 (Mus musculus), Q9QUQ5. DAMGO-evoked Fluo4 calcium flux; hits give low values. B-score at 10 µM. 300,000 compounds, 0.39% hits. AID 2247, 2010;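 active = B-score over 3 SD under the library average, no early fluorescence shift, positive overall ratio signal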
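Assay system – HEK293 line stably carrying TRPC4beta and mu-opioid receptor · Doses – single dose · Detection – Fluo4 calcium-dye fluorescence, kinetic read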
TRPC6 inh – mouse TRPC6 channel inhibitors, primary screen, cell-based, HEK293, membrane potential dye. Short transient receptor potential channel 6 (Mus musculus), Q61143. ACh-evoked depolarization; hits give low values. B-score at 10 µM. 310,000 compounds, 1.1% hits. AID 2553, 2010;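 active = B-score under library mean minus 3 SD, initial fluorescence not abnormally high, positive integrated signal ratio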;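 also: B-score derived from integrated fluorescence ratio over the kinetic read; more negative B-score means stronger inhibition of depolarization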
TRPC4 sel inh 2 – second selectivity test of TRPC6 inhibitors: effect on mouse TRPC4; inhibition, % at 10 µM; 920 compounds, 42% hits; shares compounds with TRPC6 inh; HEK293 TRPC4/MOR, membrane potential dye fluorescence; channel activated by saturating DAMGO dose; AID 2776;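 active = compounds whose fluorescence signal differed from control wells by over 3 SD, either direction, in both duplicate plates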
TRPC4 spec – mouse TRPC4 modulation by TRPC6 hits, confirmation, selectivity assay for TRPC6 inhibitor project, cell-based, HEK293 TRPC4/mu-opioid, membrane potential dye; shares compounds with TRPC6 inh; membrane potential fluorescence; activity change, negative = inhibition, % at 10 µM; 920 compounds, 61% hits; AID 2777, 2010;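 active = rise or fall in signal beyond 3 SD of buffer-only wells in both replicate plates, either sign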;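 also: integrated kinetic ratio of fluorescence range over baseline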
HEK293 MPD ctr 2-1 – nonspecific membrane potential effects, parental HEK293, confirmation, counter-screen for TRPC6 inhibitor project, cell-based, second counter screen. signal change vs control, % at 10 µM. AID 2779, 2010. 920 compounds, 31% hits. parental HEK293 membrane potential dye fluorescence; maximal acetylcholine challenge after compound addition. shares compounds with TRPC6 inh;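 active = membrane potential signal moving either way by over 3 SD of the maximum-effect control, in both duplicate plates, meaning non-specific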
HEK293 MPD ctr-1 – membrane potential modulation in parental HEK293, confirmation, counter-screen for TRPC6 inhibitor project, cell-based | shares compounds with TRPC6 inh | parental HEK293 membrane potential dye fluorescence | 920 compounds, 60% hits | AID 2780, 2010 | membrane potential signal change, % at 10 µM;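 active = membrane potential signal shifting up or down by more than 3 SD of buffer-only wells, on both duplicate plates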
HEK293 MPD ctr-2 – parental HEK293 membrane potential modulation, confirmation, counter-screen for TRPC6 modulator project, cell-based. 2,400 compounds, 51% hits. shares compounds with TRPC6 inh. membrane potential signal change, % at 10 µM. AID 488924, 2010. membrane potential dye fluorescence;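 active = membrane potential signal moves up or down beyond 5 SD from buffer-only wells, on both duplicate plates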
HEK293 MPD ctr 2-2 – second counter-screen for TRPC6 modulators: effect in parental HEK293 cells. shares compounds with TRPC6 inh. membrane potential dye fluorescence; after compound, maximal acetylcholine stimulation. inhibition, % at 10 µM. 2,400 compounds, 14% hits. AID 488926;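 active = membrane potential signal drops by more than 5 SD from the mean control signal, in both duplicate plates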;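 also: plate controls were acetylcholine ECmax control wells for no effect and buffer only wells for full effect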
TRPC4/MOR mod – TRPC4 modulation by TRPC6 hit compounds, confirmation, selectivity assay for TRPC6 modulator project, cell-based, HEK293 TRPC4/mu-opioid, membrane potential dye, mouse; shares compounds with TRPC6 inh; membrane potential fluorescence; percent change from control (negative = decrease, positive = increase), % at 10 µM; 2,400 compounds, 69% hits;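 active = membrane potential signal moved up or down beyond 5 SD of buffer control wells, in both duplicate plates, actives on both sides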;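 also: plate controls were assay buffer wells for no effect and DAMGO maximal-effect wells for full effect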
TRPC4/MOR inh 2 – second check of whether TRPC6 modulators also affect mouse TRPC4. AID 488928. inhibition, % at 10 µM. 2,400 compounds, 55% hits. HEK293 TRPC4/mu-opioid, membrane potential dye fluorescence; stimulated with maximal-effect DAMGO. shares compounds with TRPC6 inh;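 active = drop in membrane potential signal beyond 5 SD of the control wells in both duplicate plates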;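 also: TRPC4 counter screen for TRPC6 hits run under conditions tuned for TRPC6 not TRPC4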
TRPC6 block conf – mouse TRPC6 channel inhibitors, confirmation, HEK293 cells, membrane potential dye, duplicate | shares compounds with TRPC6 inh | AID 488960, 2010 | inhibition, % at 10 µM | ACh-evoked depolarization | 3,300 compounds, 43% hits;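 active = fluorescence ratio falls more than 5 SD below the full-stimulation control mean, in both duplicate runs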;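 also: integrated fluorescence ratio of peak minus minimum over baseline after agonist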
TRPC6 act conf – mouse TRPC6 channel activators, confirmation, HEK293 cells, membrane potential dye, duplicate. shares compounds with TRPC6 inh. HEK293-TRPC6 membrane potential dye fluorescence, FDSS. activation, % at 10 µM. 2,800 compounds, 11% hits. AID 488961, 2010;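 active = ratio signal rise beyond 5 SD above unstimulated control wells' mean, seen in both duplicate runs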;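 also: plate controls were buffer EC0 wells for no effect and acetylcholine ECmax response for full effect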
The depositor's hits bear a star; i = inactive; nt = no result given; ! = not active in a repeat. In the library only some 2.3% were active in any assay of this set; here they are far more common.

SMILES	TRPC4 potent	TRPC6 activator	FID counter	TRPC4 act	TRPC4 inh	TRPC6 inh	HEK293 MPD ctr-2	HEK293 MPD ctr 2-2	TRPC4/MOR mod	TRPC4/MOR inh 2	TRPC6 block conf	TRPC6 act conf	others
CC(C)NC(=O)COc1coc(CN2CCN(c3ccccc3F)CC2)cc1=O	i	i	-15	i	i	i	nt	nt	nt	nt	nt	nt
CC(Oc1ccccc1)C(=O)N1CCC2(CC1)CC(=O)c1ccccc1O2 (configuration not stated)	i	i	nt	i	i	i	nt	nt	nt	nt	nt	nt
N=c1sccn1CC(=O)Nc1cccc(Oc2ccccc2)c1	i	i	34	i	i	-5.7*	i	i	i	82%*	52%*	i
CCN1CCN(c2c(Cl)cccc2NC(=O)c2ccc([N+](=O)[O-])cc2)CC1	i	i	14	99*	i	-5.9*	-225%*	i	-34%*	63%*	i	i
COC(=O)c1ccc(N2CCN(C)CC2)c(NC(=O)c2sc3ccccc3c2Cl)c1	i	i	4	71*	i	-6.7*	-196%*	i	-46%*	74%*	i	i
CC(=O)C1=C(O)C(=O)N(c2ccccn2)C1c1cccc(F)c1 (configuration not stated)	i	i	2	i	i	i	nt	nt	nt	nt	nt	nt
CCN(CC)Cc1cc(Nc2ccnc3cc(Cl)ccc23)ccc1O	i	i	69*	i	i	-5.7*!	-184%*	i	-34%*	52%*	i	i
COc1ccc2c(C)c(C(=O)N3CCN(Cc4ccccc4)CC3)oc2c1	i	i	-23	i	i	i	nt	nt	nt	nt	nt	nt
Cn1nc(C(C)(C)C)cc1C(=O)Nc1nc2c(s1)C(=O)CC(C)(C)C2	i	i	-11	i	i	-5*	i	i	i	i	i	nt
C=C(C)CC1(NC(C)c2ccccc2)CCCCC1 (configuration not stated)	i	i	2	i	i	-5.1*	i	i	24%*	i	i	i
OC(CNCc1ccccc1C(F)(F)F)C(F)(F)F (configuration not stated)	i	i	1	i	i	i	nt	nt	nt	nt	nt	nt
CCOC(CNC(=O)CN1C(=O)COc2ccc(S(=O)(=O)N3CCOCC3)cc21)OCC	i	i	-7	i	i	-5.2*	i	i	i	i	i	i
O=C(NC1CCCCC1)C1CCCN1S(=O)(=O)c1ccc(F)cc1 (configuration not stated)	i	i	-11	i	i	-8.1*	nt	nt	nt	nt	i	i	TRPC4 sel inh 2=i;TRPC4 spec=i;HEK293 MPD ctr 2-1=i;HEK293 MPD ctr-1=i
CCC[N+](CC#Cc1ccccc1)(CCC)CC(=O)c1ccc(Cl)cc1	i	i	-11	i	i	-5.7*	332%*	i	77%*	52%*	68%*	nt
Cn1c(=Nc2ccc(N3CCOCC3)cc2)ccc2ccccc21	i	i	2	i	i	-6*	-76%*	i	-16%*	i	41%*	i
O=C(COC(=O)c1ncc(Cl)c(Cl)c1Cl)Nc1cccnc1Cl	i	i	nt	i	i	i	nt	nt	nt	nt	nt	nt
CC(=O)c1ccc(Nc2nc(=O)c3cccnc3s2)cc1	i	i	-6	i	i	-5.8*	-176%*	i	-33%*	i	i	i
Nc1nc(NCCCN2CCOCC2)nc(Nc2cccc(Cl)c2)c1[N+](=O)[O-]	i	i	17	i	i	-5.6*	i	i	-18%*	86%*	52%*	i
O=[N+]([O-])c1ccc(C[n+]2cccc3c4ccccc4ccc32)cc1	i	i	10	i	i	-6*	-434%*	i	-61%*	64%*	51%*	i
O=C(NC1CC2CCCC(C1)N2C(=O)Nc1cccc(F)c1)C1CC1 (configuration not stated)	i	i	-6	i	i	i	nt	nt	nt	nt	nt	nt
